# Experiments:
# [1] = test system: Serine/threonine-protein kinase B-raf (Homo sapiens), P15056 [V600E]; assay: Inhibition of human BRAF V600E mutant at 10 uM by ELISA
# [2] = target: T1, Serine/threonine-protein kinase B-raf (Homo sapiens, UniProt P15056); assay: Inhibition of human wild type BRAF at 10 uM by ELISA
# Outline: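 Wild-type BRAF kinase inhibition run in the same manner as the V600E-B-RAF ELISA, reported as percent inhibition at 10 µM.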
# NCI-H522 = assay: Cytotoxicity against human NCI-H522 cells assessed as reduction in cell viability after 48 hrs by SRB assay; assay type: functional, cell-based; settings: NCI-H522, 48 h
# Outline: (§1)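 Cell lines from the NCI sixty human cancer cell line panel. IC50 taken as the concentration that reduces cellular growth to 50% of untreated cells.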
# HCT-116 = assay: Cytotoxicity against human HCT116 cells assessed as reduction in cell viability after 48 hrs by SRB assay; assay type: functional, cell-based; settings: HCT-116, 48 h; outline: as §1
# IGROV-1 [3] = assay: Cytotoxicity against human IGROV1 cells assessed as reduction in cell viability after 48 hrs by SRB assay; assay type: functional, cell-based; settings: IGROV-1, 48 h; outline: as §1
# K562 [4] = assay: Cytotoxicity against human K562 cells assessed as reduction in cell viability after 48 hrs by SRB assay; assay type: functional, cell-based; settings: K562, 48 h; outline: as §1
# M14 [5] = assay: Cytotoxicity against human M14 cells assessed as reduction in cell viability after 48 hrs by SRB assay; assay type: functional, cell-based; settings: M14, 48 h; outline: as §1
# NCI-H460 = assay: Cytotoxicity against human NCI-H460 cells assessed as reduction in cell viability after 48 hrs by SRB assay; assay type: functional, cell-based; settings: NCI-H460, 48 h; outline: as §1
# HL-60(TB) [6] = assay: Cytotoxicity against human HL-60(TB) cells assessed as reduction in cell viability at 10 uM after 48 hrs by SRB assay relative to control; assay type: functional; settings: HL-60, 48 h
# MDA-MB-231 = assay: Cytotoxicity against human MDA-MB-231 cells assessed as reduction in cell viability after 48 hrs by SRB assay; assay type: functional, cell-based; settings: MDA-MB-231, 48 h; outline: as §1
# HL-60(TB) [7] = assay: Cytotoxicity against human HL-60(TB) cells assessed as reduction in cell viability after 48 hrs by SRB assay; assay type: functional, cell-based; settings: HL-60, 48 h
# Outline: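 Tested within the NCI sixty human cancer cell line panel. IC50 is the concentration that reduces cellular growth to 50% of untreated cells after treatment.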
# DU-145 = assay: Cytotoxicity against human DU145 cells assessed as reduction in cell viability after 48 hrs by SRB assay; assay type: functional, cell-based; settings: DU-145, 48 h; outline: as §1
# K562 [8] = assay: Cytotoxicity against human K562 cells assessed as reduction in cell viability at 10 uM after 48 hrs by SRB assay relative to control; assay type: functional; settings: K562, 48 h
# Hs-578T = assay: Cytotoxicity against human Hs 578T cells assessed as reduction in cell viability after 48 hrs by SRB assay; assay type: functional, cell-based; outline: as §1
# SK-MEL-2 [9] = assay: Cytotoxicity against human SK-MEL-2 cells assessed as reduction in cell viability after 48 hrs by SRB assay; assay type: functional, cell-based; settings: SK-MEL-2, 48 h; outline: as §1
# SK-OV-3 [10] = assay: Cytotoxicity against human SKOV3 cells assessed as reduction in cell viability after 48 hrs by SRB assay; assay type: functional, cell-based; settings: SK-OV-3, 48 h; outline: as §1
# ACHN [11] = assay: Cytotoxicity against human ACHN cells assessed as reduction in cell viability after 48 hrs by SRB assay; assay type: functional, cell-based; outline: as §1
# LOX IMVI = assay: Cytotoxicity against human LOXIMVI cells assessed as reduction in cell viability after 48 hrs by SRB assay; assay type: functional, cell-based; outline: as §1
# Malme-3M = assay: Cytotoxicity against human MALME-3M cells assessed as reduction in cell viability after 48 hrs by SRB assay; assay type: functional, cell-based; outline: as §1
# CAKI-1 [12] = assay: Cytotoxicity against human Caki1 cells assessed as reduction in cell viability after 48 hrs by SRB assay; assay type: functional, cell-based; settings: CAKI-1, 48 h; outline: as §1
# [13] = target: Serine/threonine-protein kinase B-raf (Homo sapiens, UniProt P15056, V600E); assay: Inhibition of human BRAF V600E mutant by ELISA
# Serine/threonine-protein kinase B-raf (Homo sapiens, UniProt P15056, V600E), sequence (P15056 2-766 V600E limits assumed): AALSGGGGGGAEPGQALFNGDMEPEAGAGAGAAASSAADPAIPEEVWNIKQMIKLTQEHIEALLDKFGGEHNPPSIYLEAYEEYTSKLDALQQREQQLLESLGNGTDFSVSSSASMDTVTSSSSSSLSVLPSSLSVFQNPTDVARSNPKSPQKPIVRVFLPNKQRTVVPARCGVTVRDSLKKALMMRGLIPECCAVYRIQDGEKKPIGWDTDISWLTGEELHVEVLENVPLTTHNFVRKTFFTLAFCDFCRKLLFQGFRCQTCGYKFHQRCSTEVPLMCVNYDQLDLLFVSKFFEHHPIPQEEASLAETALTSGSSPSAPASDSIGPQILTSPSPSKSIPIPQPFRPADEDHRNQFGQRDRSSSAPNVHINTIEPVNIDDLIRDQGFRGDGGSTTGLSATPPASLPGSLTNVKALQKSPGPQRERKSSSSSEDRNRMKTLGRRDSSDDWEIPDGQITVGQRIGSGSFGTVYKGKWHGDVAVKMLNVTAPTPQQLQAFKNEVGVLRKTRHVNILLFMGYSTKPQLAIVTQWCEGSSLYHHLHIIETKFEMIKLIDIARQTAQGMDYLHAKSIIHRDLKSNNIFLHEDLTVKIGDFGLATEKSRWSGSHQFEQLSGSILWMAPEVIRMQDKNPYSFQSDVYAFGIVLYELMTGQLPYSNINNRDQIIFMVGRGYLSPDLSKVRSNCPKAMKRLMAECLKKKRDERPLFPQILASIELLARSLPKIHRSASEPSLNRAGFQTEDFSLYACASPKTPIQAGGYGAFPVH
# A498 = assay: Cytotoxicity against human A498 cells assessed as reduction in cell viability after 48 hrs by SRB assay; assay type: functional, cell-based; settings: A498, 48 h; outline: as §1
# [14] = target: T1, Serine/threonine-protein kinase B-raf; assay: Inhibition of BRAF (unknown origin)
# ACHN [15] = assay: Cytotoxicity against human ACHN cells assessed as reduction in cell viability at 10 uM after 48 hrs by SRB assay relative to control; assay type: functional
# SK-MEL-2 [16] = assay: Cytotoxicity against human SK-MEL-2 cells assessed as reduction in cell viability at 10 uM after 48 hrs by SRB assay relative to control; assay type: functional; settings: SK-MEL-2, 48 h
# CAKI-1 [17] = assay: Cytotoxicity against human Caki1 cells assessed as reduction in cell viability at 10 uM after 48 hrs by SRB assay relative to control; assay type: functional; settings: CAKI-1, 48 h
# M14 [18] = assay: Cytotoxicity against human M14 cells assessed as reduction in cell viability at 10 uM after 48 hrs by SRB assay relative to control; assay type: functional; settings: M14, 48 h
# IGROV-1 [19] = assay: Cytotoxicity against human IGROV1 cells assessed as reduction in cell viability at 10 uM after 48 hrs by SRB assay relative to control; assay type: functional; settings: IGROV-1, 48 h
# SK-OV-3 [20] = assay: Cytotoxicity against human SKOV3 cells assessed as reduction in cell viability at 10 uM after 48 hrs by SRB assay relative to control; assay type: functional; settings: SK-OV-3, 48 h
# Serine/threonine-protein kinase B-raf (Homo sapiens), P15056 [V600E], sequence (P15056 whole entry V600E): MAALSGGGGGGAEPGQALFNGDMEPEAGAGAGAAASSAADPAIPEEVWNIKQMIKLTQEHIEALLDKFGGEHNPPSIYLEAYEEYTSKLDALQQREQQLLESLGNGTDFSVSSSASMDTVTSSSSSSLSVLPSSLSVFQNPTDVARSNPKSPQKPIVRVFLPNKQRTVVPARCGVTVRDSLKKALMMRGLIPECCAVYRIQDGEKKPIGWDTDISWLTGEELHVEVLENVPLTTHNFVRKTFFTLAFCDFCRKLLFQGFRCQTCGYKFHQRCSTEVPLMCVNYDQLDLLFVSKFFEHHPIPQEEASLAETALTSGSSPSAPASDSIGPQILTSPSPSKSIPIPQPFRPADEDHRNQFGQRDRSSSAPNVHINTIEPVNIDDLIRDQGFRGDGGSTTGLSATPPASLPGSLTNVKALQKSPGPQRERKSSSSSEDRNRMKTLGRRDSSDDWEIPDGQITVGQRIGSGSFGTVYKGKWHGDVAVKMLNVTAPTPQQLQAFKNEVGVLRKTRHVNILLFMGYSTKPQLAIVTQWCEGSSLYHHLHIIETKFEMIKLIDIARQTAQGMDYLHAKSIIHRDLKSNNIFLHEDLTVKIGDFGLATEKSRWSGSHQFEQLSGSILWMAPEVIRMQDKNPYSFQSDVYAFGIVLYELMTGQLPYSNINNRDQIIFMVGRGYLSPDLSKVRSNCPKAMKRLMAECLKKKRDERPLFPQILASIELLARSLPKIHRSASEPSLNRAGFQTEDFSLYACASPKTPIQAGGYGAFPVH
# T1 sequence (P15056 whole entry): as the sequence (P15056 whole entry V600E) above, with E600V counted along it
structure (smiles),measurement,setting,value
O=S(=O)(NCCNc1nccc(-n2ccc3cccnc32)n1)c1cccc(Br)c1,inhibition,[1],65.3%
same,inhibition,[2],55.2%
O=C(Nc1ccc(C(F)(F)F)cc1)Nc1ccc(F)c(C(=O)c2c[nH]c3ncccc23)c1F,IC50,NCI-H522,29.1 µM
same,IC50,HCT-116,15.5 µM
same,IC50,IGROV-1 [3],9.66 µM
same,IC50,K562 [4],25.3 µM
same,IC50,M14 [5],24.3 µM
same,IC50,NCI-H460,26.4 µM
same,inhibition at 10 µM,HL-60(TB) [6],67%
same,IC50,MDA-MB-231,9.72 µM
same,IC50,HL-60(TB) [7],8.12 µM
same,inhibition,[1],98.7%
same,IC50,DU-145,27.6 µM
same,inhibition at 10 µM,K562 [8],83%
same,IC50,Hs-578T,21.4 µM
same,IC50,SK-MEL-2 [9],21.1 µM
same,IC50,SK-OV-3 [10],18.8 µM
same,IC50,ACHN [11],21.3 µM
same,IC50,LOX IMVI,27 µM
same,IC50,Malme-3M,12.3 µM
same,IC50,CAKI-1 [12],14 µM
same,IC50,[13],0.114 µM
same,inhibition,[2],79.3%
same,IC50,A498,32.3 µM
O=C(NCCNc1nccc(-n2ccc3cccnc32)n1)c1ccc(C(F)(F)F)cc1,inhibition,[1],32.9%
same,inhibition,[2],12.1%
CCCS(=O)(=O)Nc1ccc(F)c(-n2cc(-c3cncnc3)c3nc(N(C)C4CCN(CC)CC4)ccc32)c1F [XP-102],IC50,[14],0.0004 µM
Cc1ccc(C(=O)NCCCNc2nccc(-n3ccc4cccnc43)n2)cc1,inhibition,[1],61.6%
same,inhibition,[2],50%
COc1ccc(NC(=O)Nc2ccc(F)c(C(=O)c3c[nH]c4ncccc34)c2F)cc1,inhibition,[1],81.3%
same,inhibition,[2],69.6%
COc1ccc(S(=O)(=O)NCCCNc2nccc(-n3ccc4cccnc43)n2)cc1,inhibition,[1],94.5%
same,IC50,[13],0.79 µM
same,inhibition,[2],82.1%
O=S(=O)(NCCCNc1nccc(-n2ccc3cccnc32)n1)c1cccc(C(F)(F)F)c1,inhibition,[1],96.1%
same,IC50,[13],1.1 µM
same,inhibition,[2],86.3%
O=C(NCCCNc1nccc(-n2ccc3cccnc32)n1)c1ccc(Cl)cc1,inhibition,[1],80.7%
same,inhibition,[2],72.1%
O=S(=O)(NCCCNc1nccc(-n2ccc3cccnc32)n1)c1ccccc1,inhibition,[1],95.5%
same,IC50,[13],0.75 µM
same,inhibition,[2],81.4%
O=C(NCCCNc1nccc(-n2ccc3cccnc32)n1)c1ccc(C(F)(F)F)cc1,inhibition,[1],15.3%
same,inhibition,[2],9.45%
Cc1ccc(NC(=O)Nc2ccc(F)c(C(=O)c3c[nH]c4ncccc34)c2F)cc1,inhibition,[1],98.4%
same,IC50,[13],0.085 µM
same,inhibition,[2],77.6%
O=C(NCCNc1nccc(-n2ccc3cccnc32)n1)c1ccccc1,inhibition,[1],86.3%
same,inhibition,[2],86.3%
O=C(Nc1ccc(Br)cc1)Nc1ccc(F)c(C(=O)c2c[nH]c3ncccc23)c1F,inhibition,[1],92%
same,inhibition,[2],80.1%
O=C(Nc1ccc(Br)cc1)Nc1ccc(F)c(C(=O)c2c[nH]c3ncc(Br)cc23)c1F,IC50,NCI-H522,9.01 µM
same,IC50,HCT-116,8.71 µM
same,inhibition at 10 µM,ACHN [15],70%
same,IC50,IGROV-1 [3],5.06 µM
same,IC50,K562 [4],7.21 µM
same,IC50,M14 [5],7.92 µM
same,IC50,NCI-H460,10.5 µM
same,inhibition at 10 µM,SK-MEL-2 [16],85%
same,inhibition at 10 µM,CAKI-1 [17],90%
same,IC50,MDA-MB-231,12.2 µM
same,IC50,HL-60(TB) [7],10.9 µM
same,inhibition at 10 µM,M14 [18],65%
same,inhibition,[1],92.3%
same,IC50,DU-145,9.62 µM
same,inhibition at 10 µM,IGROV-1 [19],75%
same,inhibition at 10 µM,K562 [8],65%
same,IC50,Hs-578T,9.36 µM
same,IC50,SK-MEL-2 [9],6.02 µM
same,IC50,SK-OV-3 [10],4.52 µM
same,inhibition at 10 µM,SK-OV-3 [20],87%
same,IC50,ACHN [11],7.62 µM
same,IC50,LOX IMVI,26.5 µM
same,IC50,Malme-3M,9.26 µM
same,IC50,CAKI-1 [12],3.04 µM
same,IC50,[13],0.08 µM
same,inhibition,[2],72.5%
same,IC50,A498,11.2 µM
O=S(=O)(NCCCNc1nccc(-n2ccc3cccnc32)n1)c1ccc(Br)cc1,inhibition,[1],97.7%
same,IC50,[13],0.35 µM
same,inhibition,[2],75.2%
O=S(=O)(NCCNc1nccc(-n2ccc3cccnc32)n1)c1ccc(Br)cc1,inhibition,[1],65.9%
same,inhibition,[2],44.6%
O=C(NCCNc1nccc(-n2ccc3cccnc32)n1)c1ccc(Cl)cc1,inhibition,[1],0.16%
same,inhibition,[2],-1.1%
O=C(Nc1ccc(F)c(C(=O)c2c[nH]c3ncccc23)c1F)Nc1cccc2ccccc12,inhibition,[1],85.6%
same,inhibition,[2],68.9%
O=S(=O)(NCCCNc1nccc(-n2ccc3cccnc32)n1)c1ccc(F)cc1,inhibition,[1],95.2%
same,IC50,[13],0.88 µM
same,inhibition,[2],79.7%
O=C(Nc1ccccc1)Nc1ccc(F)c(C(=O)c2c[nH]c3ncccc23)c1F,inhibition,[1],94.5%
same,inhibition,[2],86.5%
Cc1ccc(S(=O)(=O)NCCNc2nccc(-n3ccc4cccnc43)n2)cc1,inhibition,[1],41.1%
same,inhibition,[2],26.3%
O=C(NCCNc1nccc(-n2ccc3cccnc32)n1)c1ccc(F)cc1,inhibition,[1],70%
same,inhibition,[2],56.8%
Cc1ccc(S(=O)(=O)NCCCNc2nccc(-n3ccc4cccnc43)n2)cc1,inhibition,[1],93%
same,IC50,[13],1 µM
same,inhibition,[2],83.3%
O=C(NCCCNc1nccc(-n2ccc3cccnc32)n1)C1CCCCC1,inhibition,[1],49.6%
same,inhibition,[2],41.2%
O=C(NCCNc1nccc(-n2ccc3cccnc32)n1)c1c(F)cccc1F,inhibition,[1],-1.9%
same,inhibition,[2],0.1%
O=S(=O)(NCCCNc1nccc(-n2ccc3cccnc32)n1)c1ccc(Cl)cc1,inhibition,[1],96.8%
same,inhibition,[2],66.5%
COc1ccc(S(=O)(=O)NCCNc2nccc(-n3ccc4cccnc43)n2)cc1,inhibition,[1],56.7%
same,inhibition,[2],39.2%
O=C(NCCCNc1nccc(-n2ccc3cccnc32)n1)c1ccc(F)cc1,inhibition,[1],67.5%
same,inhibition,[2],58.7%
O=C(NCCCNc1nccc(-n2ccc3cccnc32)n1)c1c(F)cccc1F,inhibition,[1],72.6%
same,inhibition,[2],67.2%
O=S(=O)(NCCCNc1nccc(-n2ccc3cccnc32)n1)c1cccc(Br)c1,inhibition,[1],96.7%
same,IC50,[13],0.5 µM
same,inhibition,[2],89.4%
O=S(=O)(NCCNc1nccc(-n2ccc3cccnc32)n1)c1cccc(C(F)(F)F)c1,inhibition,[1],18.1%
same,inhibition,[2],10.2%
O=S(=O)(NCCNc1nccc(-n2ccc3cccnc32)n1)c1ccc(F)cc1,inhibition,[1],89.5%
same,inhibition,[2],55.9%
O=C(NCCNc1nccc(-n2ccc3cccnc32)n1)C1CCCCC1,inhibition,[1],73.7%
same,inhibition,[2],43.4%
O=C(Nc1cccc(F)c1)Nc1ccc(F)c(C(=O)c2c[nH]c3ncccc23)c1F,inhibition,[1],49%
same,inhibition,[2],51.2%
Cc1ccc(C(=O)NCCNc2nccc(-n3ccc4cccnc43)n2)cc1,inhibition,[1],81.8%
same,inhibition,[2],53.8%
O=S(=O)(NCCNc1nccc(-n2ccc3cccnc32)n1)c1ccc(Cl)cc1,inhibition,[1],63.7%
same,inhibition,[2],49.2%
O=C(NCCCNc1nccc(-n2ccc3cccnc32)n1)c1ccccc1,inhibition,[1],69.4%
same,inhibition,[2],60.9%
O=S(=O)(NCCNc1nccc(-n2ccc3cccnc32)n1)c1ccccc1,inhibition,[1],66.5%
same,inhibition,[2],52.3%
